The values that follow come from ChEMBL document CHEMBL5661979, “Pharmacological inhibition of BMK1 suppresses tumor growth through promyelocytic leukemia protein” (Cancer Cell, 2010).

For assay [1], the target named is RAC-alpha serine/threonine-protein kinase (Homo sapiens, UniProt P31749). The assay is described as follows: Inhibition of AKT1 in human HeLa cells lysate at 2 uM pre incubated for 15 mins followed by ATP acyl phosphate probe addition and measured after 10 mins by LC-MS/MS analysis relative to control. As to conditions: time 25.0 min. It counts as subcellular. The essentials: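 HeLa cell lysates (5 mg/mL total protein) were preincubated with inhibitor at 0, 0.8, 2, 10 or 50 μM for 15 min. ATP or ADP acylphosphate probe was then added (5 μM final) for 10 min, and reactions were stopped with urea. Up to four fragment ions per kinase probe-peptide were quantified by targeted MS. % inhibition was taken relative to untreated lysate. Run in duplicate.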

Assay [2] is described as follows: Inhibition of HGK/MINK/TNIK in human HeLa cells lysate at 50 uM pre incubated for 15 mins followed by ATP acyl phosphate probe addition and measured after 10 mins by LC-MS/MS analysis relative to control. The conditions noted are these: 25 min, condition cancer.
Assay [3] can be described thus: Inhibition of MSK1/2 domain 1 in human HeLa cells lysate at 50 uM pre incubated for 15 mins followed by ATP acyl phosphate probe addition and measured after 10 mins by LC-MS/MS analysis relative to control. As to conditions: 25 min, condition cancer.
Assay [4] concerns the target Mitogen-activated protein kinase 4 (Homo sapiens, UniProt P31152). The assay is described as follows: Inhibition of ERK4 in human HeLa cells lysate pre incubated for 15 mins followed by ATP acyl phosphate probe addition and measured after 10 mins by LC-MS/MS analysis. It counts as subcellular.
Assay [5] has as its target Serine/threonine-protein kinase 24 (Homo sapiens, UniProt Q9Y6E0). In words: Inhibition of MST3 in human HeLa cells lysate at 2 uM pre incubated for 15 mins followed by ADP acyl phosphate probe addition and measured after 10 mins by LC-MS/MS analysis relative to control. Format: subcellular. As to conditions: time 25.0 min.
The target of assay [6] is T1, Serine/threonine-protein kinase Sgk3 (Homo sapiens) (UniProt Q96BR1).
T1 sequence (whole entry): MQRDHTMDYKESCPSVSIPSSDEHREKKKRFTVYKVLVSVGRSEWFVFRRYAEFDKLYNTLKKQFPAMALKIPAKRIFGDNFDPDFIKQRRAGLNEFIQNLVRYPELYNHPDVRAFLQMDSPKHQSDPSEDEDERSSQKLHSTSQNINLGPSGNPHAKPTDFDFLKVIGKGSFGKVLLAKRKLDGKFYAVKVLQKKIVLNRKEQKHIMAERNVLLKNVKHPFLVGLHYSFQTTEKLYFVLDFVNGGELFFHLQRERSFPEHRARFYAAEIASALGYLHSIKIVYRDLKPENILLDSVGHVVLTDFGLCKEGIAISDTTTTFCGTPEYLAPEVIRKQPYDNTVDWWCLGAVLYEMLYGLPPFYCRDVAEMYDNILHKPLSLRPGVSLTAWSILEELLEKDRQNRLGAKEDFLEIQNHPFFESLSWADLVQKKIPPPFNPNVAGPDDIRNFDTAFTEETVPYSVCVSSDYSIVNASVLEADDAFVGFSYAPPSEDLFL
In words: Inhibition of SGK3 in human HeLa cells lysate at 10 uM pre incubated for 15 mins followed by ADP acyl phosphate probe addition and measured after 10 mins by LC-MS/MS analysis relative to control. It counts as subcellular. The conditions noted are these: time 25.0 min.

Assay [7] addresses Dual specificity mitogen-activated protein kinase kinase 3 (Homo sapiens, UniProt P46734). The assay is described as follows: Inhibition of MAP2K3 in human HeLa cells lysate pre incubated for 15 mins followed by ATP acyl phosphate probe addition and measured after 10 mins by LC-MS/MS analysis. Format: subcellular.
Assay [8] deals with T2, Tyrosine-protein kinase CSK (Homo sapiens, UniProt P41240). In words: Inhibition of CSK in human HeLa cells lysate at 2 uM pre incubated for 15 mins followed by ADP acyl phosphate probe addition and measured after 10 mins by LC-MS/MS analysis relative to control. Format: subcellular. As to conditions: time 25.0 min.
Target sequence in this assay (P41240 2-450 limits assumed): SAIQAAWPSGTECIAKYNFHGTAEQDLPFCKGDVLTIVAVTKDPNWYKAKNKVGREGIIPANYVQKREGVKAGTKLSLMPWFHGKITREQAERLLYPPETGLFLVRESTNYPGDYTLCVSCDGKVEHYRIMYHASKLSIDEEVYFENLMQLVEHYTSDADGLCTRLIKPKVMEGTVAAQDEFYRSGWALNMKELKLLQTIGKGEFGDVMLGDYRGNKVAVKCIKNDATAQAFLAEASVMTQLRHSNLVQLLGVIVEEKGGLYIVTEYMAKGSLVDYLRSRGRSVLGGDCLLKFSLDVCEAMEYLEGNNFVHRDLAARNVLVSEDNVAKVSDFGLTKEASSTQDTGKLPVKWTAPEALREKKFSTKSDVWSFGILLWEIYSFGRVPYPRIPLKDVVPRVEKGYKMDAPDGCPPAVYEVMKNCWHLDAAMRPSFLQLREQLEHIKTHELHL
For assay [9], the target named is Serine/threonine-protein kinase PLK4 (Homo sapiens) (UniProt O00444). In words: Inhibition of PLK4 (unknown origin) assessed as remaining activity at 10 uM by ATP-competition binding assay relative to control.
Assay [10] deals with Serine/threonine-protein kinase/endoribonuclease IRE1 (Homo sapiens, UniProt O75460). In words: Inhibition of IRE1 in human HeLa cells lysate pre incubated for 15 mins followed by ADP acyl phosphate probe addition and measured after 10 mins by LC-MS/MS analysis. Format: subcellular.
The target in assay [11] is Cyclin-dependent kinase 7 (Homo sapiens, UniProt P50613). The assay is described as follows: Inhibition of CDK7 in human HeLa cells lysate pre incubated for 15 mins followed by ATP acyl phosphate probe addition and measured after 10 mins by LC-MS/MS analysis. Format: subcellular. The essentials:
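KiNativ profiling in HeLa lysate (5 mg/mL total protein). Lysate incubated 15 min with inhibitor at 50, 10, 2, 0.8 or 0 μM. ATP or ADP acylphosphate probe then added (5 μM final) and reacted 10 min. Reaction stopped with urea and analysed by targeted MS, using up to four fragment ions per kinase peptide-probe conjugate. % inhibition taken against untreated lysate. Run in duplicate.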

The target of assay [12] is Glycogen synthase kinase-3 alpha (Homo sapiens, UniProt P49840). The assay is described as follows: Inhibition of GSK3A in human HeLa cells lysate pre incubated for 15 mins followed by ATP acyl phosphate probe addition and measured after 10 mins by LC-MS/MS analysis. Format: subcellular.
The target in assay [13] is T2, Tyrosine-protein kinase CSK. The assay is described as follows: Inhibition of CSK in human HeLa cells lysate pre incubated for 15 mins followed by ADP acyl phosphate probe addition and measured after 10 mins by LC-MS/MS analysis. Format: subcellular.
Assay [14] has as its target Serine/threonine-protein kinase B-raf (Homo sapiens, UniProt P15056). The assay is described as follows: Inhibition of BRAF in human HeLa cells lysate at 2 uM pre incubated for 15 mins followed by ADP acyl phosphate probe addition and measured after 10 mins by LC-MS/MS analysis relative to control. Format: subcellular. The conditions noted are these: time 25.0 min. In short, it runs like this: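 KiNativ-type profiling in HeLa lysate (5 mg/mL total protein). Lysate preincubated 15 min with inhibitor at 50, 10, 2, 0.8 or 0 μM, then ATP or ADP acylphosphate probe added (5 μM final) for 10 min. Reaction stopped with urea and analysed by targeted MS, using up to four fragment ions per kinase peptide-probe conjugate. % inhibition calculated against untreated lysate. Duplicate reactions.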

Assay [15] concerns the target Casein kinase I isoform alpha (Homo sapiens, UniProt P48729). The assay is described as follows: Inhibition of CK1alpha in human HeLa cells lysate at 2 uM pre incubated for 15 mins followed by ATP acyl phosphate probe addition and measured after 10 mins by LC-MS/MS analysis relative to control. As to conditions: time 25.0 min. Format: subcellular.
Assay [16] concerns the target Serine/threonine-protein kinase 38-like (Homo sapiens, UniProt Q9Y2H1). The assay is described as follows: Inhibition of NDR2 in human HeLa cells lysate at 10 uM pre incubated for 15 mins followed by ADP acyl phosphate probe addition and measured after 10 mins by LC-MS/MS analysis relative to control. Format: subcellular. As to conditions: time 25.0 min.
The nature of assay [17]: Inhibition of SRC/FYN/YES in human HeLa cells lysate at 50 uM pre incubated for 15 mins followed by ATP acyl phosphate probe addition and measured after 10 mins by LC-MS/MS analysis relative to control. As to conditions: 25 min, condition cancer.
Assay [18] concerns the target Cyclin-dependent kinase 12 (Homo sapiens, UniProt Q9NYV4). The assay is described as follows: Inhibition of CRK7 in human HeLa cells lysate at 2 uM pre incubated for 15 mins followed by ADP acyl phosphate probe addition and measured after 10 mins by LC-MS/MS analysis relative to control. Format: subcellular. As to conditions: time 25.0 min.
A short description of assay [19]: Inhibition of PRKX/PRKY in human HeLa cells lysate pre incubated for 15 mins followed by ADP acyl phosphate probe addition and measured after 10 mins by LC-MS/MS analysis. It counts as subcellular.

Molecules are shown by their SMILES. A value given as a limit tells only on which side of the number the result lay.

Chain of Serine/threonine-protein kinase B-raf (P15056 whole entry, the tested form may be a part): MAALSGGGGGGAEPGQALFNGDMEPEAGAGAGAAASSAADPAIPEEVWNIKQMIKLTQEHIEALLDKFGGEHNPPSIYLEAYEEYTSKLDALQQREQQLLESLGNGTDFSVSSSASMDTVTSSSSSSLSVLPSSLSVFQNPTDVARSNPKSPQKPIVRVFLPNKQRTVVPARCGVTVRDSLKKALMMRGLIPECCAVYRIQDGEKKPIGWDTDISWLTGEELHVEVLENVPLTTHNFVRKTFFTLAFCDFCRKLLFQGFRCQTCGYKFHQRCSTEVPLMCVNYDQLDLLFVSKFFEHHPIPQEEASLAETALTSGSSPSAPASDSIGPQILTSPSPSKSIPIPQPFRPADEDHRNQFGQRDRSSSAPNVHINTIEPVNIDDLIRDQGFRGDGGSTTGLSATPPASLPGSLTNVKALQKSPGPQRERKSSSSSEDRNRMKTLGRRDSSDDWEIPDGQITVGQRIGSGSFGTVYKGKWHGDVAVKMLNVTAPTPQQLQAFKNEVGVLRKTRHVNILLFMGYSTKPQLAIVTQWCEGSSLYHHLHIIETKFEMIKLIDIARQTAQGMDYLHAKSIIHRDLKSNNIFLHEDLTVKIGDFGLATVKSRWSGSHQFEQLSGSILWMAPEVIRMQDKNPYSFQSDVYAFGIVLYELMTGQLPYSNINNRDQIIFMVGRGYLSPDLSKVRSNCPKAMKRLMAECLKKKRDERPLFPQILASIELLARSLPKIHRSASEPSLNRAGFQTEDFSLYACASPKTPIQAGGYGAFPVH
Chain of Serine/threonine-protein kinase 24 (Q9Y6E0 whole entry, looked up): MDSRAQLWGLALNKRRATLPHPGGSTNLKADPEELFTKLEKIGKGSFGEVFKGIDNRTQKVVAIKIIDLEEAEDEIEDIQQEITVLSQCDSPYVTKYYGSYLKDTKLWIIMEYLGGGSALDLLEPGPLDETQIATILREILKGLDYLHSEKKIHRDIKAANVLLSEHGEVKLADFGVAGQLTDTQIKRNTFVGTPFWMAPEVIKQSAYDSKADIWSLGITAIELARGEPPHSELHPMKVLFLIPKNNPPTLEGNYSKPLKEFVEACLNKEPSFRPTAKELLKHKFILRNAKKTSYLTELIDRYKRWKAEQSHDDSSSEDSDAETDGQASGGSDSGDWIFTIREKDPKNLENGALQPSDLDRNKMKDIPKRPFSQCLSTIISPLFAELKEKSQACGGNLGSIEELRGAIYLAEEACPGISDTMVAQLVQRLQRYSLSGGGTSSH
Chain of Glycogen synthase kinase-3 alpha (P49840 whole entry): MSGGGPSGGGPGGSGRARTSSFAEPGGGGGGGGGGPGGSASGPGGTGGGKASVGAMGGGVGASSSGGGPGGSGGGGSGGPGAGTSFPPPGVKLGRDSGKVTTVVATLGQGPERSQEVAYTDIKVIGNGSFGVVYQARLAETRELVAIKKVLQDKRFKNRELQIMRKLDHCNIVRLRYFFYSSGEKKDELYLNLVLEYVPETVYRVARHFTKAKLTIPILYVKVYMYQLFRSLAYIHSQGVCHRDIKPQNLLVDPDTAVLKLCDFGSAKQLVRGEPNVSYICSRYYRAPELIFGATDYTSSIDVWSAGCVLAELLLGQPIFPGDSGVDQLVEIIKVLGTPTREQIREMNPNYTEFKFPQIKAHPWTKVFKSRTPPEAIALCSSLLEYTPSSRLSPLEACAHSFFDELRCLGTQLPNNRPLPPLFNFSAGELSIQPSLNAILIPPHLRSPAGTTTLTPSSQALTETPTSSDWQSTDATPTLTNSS
Chain of Serine/threonine-protein kinase PLK4 (Homo sapiens) (O00444 whole entry): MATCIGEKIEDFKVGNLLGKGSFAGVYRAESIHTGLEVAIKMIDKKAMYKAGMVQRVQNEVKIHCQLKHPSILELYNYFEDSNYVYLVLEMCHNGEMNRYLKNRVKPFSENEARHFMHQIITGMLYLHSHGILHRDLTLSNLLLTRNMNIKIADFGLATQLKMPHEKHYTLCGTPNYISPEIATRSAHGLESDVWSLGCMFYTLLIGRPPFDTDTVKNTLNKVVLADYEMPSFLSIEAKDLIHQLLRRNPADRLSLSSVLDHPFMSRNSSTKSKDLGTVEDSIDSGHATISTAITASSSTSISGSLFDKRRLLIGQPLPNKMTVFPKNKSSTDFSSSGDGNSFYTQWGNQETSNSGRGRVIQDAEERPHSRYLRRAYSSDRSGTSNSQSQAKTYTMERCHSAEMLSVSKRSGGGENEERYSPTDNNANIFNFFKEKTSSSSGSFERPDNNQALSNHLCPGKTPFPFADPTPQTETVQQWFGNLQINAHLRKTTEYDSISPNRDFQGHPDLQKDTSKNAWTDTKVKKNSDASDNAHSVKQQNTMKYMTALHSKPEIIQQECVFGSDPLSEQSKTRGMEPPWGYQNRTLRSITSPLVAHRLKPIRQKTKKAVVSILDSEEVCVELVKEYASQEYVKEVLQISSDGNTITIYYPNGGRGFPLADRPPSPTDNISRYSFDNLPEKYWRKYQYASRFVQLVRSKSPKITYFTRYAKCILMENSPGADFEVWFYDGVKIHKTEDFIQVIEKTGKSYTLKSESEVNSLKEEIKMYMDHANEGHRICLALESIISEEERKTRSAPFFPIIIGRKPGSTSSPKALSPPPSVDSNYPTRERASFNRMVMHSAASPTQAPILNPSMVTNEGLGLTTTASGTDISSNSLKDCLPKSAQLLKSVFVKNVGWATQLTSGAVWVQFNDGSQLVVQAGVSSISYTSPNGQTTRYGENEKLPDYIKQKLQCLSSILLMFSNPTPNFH
Chain of Cyclin-dependent kinase 12 (Q9NYV4 whole entry, looked up): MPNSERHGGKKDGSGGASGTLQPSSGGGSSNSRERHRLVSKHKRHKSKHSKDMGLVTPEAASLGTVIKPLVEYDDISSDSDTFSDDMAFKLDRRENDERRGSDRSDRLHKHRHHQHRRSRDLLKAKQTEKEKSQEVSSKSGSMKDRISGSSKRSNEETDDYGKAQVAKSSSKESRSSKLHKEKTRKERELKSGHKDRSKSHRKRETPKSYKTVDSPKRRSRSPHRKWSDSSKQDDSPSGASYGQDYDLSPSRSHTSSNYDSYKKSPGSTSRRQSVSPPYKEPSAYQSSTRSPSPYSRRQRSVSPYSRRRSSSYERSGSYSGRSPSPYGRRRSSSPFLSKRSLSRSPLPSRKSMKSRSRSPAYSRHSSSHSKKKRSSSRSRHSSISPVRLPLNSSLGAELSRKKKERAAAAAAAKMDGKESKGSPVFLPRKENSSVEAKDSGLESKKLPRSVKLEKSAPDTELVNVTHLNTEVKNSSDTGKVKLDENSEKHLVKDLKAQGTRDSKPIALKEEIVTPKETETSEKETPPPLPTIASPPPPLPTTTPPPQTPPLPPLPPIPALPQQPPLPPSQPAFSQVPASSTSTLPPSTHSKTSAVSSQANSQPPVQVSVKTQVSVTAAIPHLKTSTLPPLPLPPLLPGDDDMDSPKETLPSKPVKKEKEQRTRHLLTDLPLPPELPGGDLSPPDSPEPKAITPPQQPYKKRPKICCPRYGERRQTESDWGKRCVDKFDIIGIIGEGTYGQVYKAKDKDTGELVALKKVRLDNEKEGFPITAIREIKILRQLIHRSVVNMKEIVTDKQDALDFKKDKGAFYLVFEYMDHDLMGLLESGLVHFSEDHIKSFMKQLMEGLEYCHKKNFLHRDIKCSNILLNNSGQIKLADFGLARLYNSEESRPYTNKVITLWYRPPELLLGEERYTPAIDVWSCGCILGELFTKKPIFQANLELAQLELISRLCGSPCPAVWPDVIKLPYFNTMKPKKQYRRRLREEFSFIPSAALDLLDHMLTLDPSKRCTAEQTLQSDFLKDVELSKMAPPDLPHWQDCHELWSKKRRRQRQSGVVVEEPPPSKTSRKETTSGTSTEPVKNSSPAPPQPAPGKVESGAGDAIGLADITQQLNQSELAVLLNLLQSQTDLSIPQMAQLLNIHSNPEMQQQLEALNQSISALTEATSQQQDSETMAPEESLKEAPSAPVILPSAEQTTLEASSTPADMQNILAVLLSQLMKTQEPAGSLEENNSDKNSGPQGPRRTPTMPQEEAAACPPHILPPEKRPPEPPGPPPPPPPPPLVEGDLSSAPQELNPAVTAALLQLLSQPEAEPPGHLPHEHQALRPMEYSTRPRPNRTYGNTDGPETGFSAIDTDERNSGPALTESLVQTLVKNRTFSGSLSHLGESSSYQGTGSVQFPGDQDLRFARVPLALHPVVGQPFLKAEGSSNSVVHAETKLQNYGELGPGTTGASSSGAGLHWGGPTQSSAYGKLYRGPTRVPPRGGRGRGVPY
Chain of Casein kinase I isoform alpha (P48729 2-337 limits assumed): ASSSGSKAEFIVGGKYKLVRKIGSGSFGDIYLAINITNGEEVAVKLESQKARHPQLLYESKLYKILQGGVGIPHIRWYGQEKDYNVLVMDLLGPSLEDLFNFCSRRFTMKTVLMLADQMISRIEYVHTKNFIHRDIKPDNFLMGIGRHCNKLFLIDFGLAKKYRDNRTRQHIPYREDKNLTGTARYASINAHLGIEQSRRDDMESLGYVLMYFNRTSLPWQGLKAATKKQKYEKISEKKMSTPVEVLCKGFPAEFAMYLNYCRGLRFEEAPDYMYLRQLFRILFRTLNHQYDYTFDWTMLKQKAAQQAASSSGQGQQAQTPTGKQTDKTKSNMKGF

By inhibition is commonly meant the change of the read-out against control, counted positive when it falls. The IC50 is the concentration that inhibits the measured activity by half. Read a low IC50 as greater potency in that assay. Turning to `CCOc1cc(N2CCC(O)CC2)ccc1Nc1ncc2c(n1)N(C)c1ccccc1C(=O)N2C`, the inhibition in [1] is -6.9%; in assay [5], 3.2%; in assay [6] it was -0.3%; in [8], 11.6%; in assay [14] it was 10.5%; in assay [15], 2.6%. The inhibition in assay [16] amounted to 15.9%; in [18], 5.4%. Further, the inhibition at 50 µM in assay [2] is -2.6%; in assay [3] it was -21.5%; in assay [17], -27.1%. In addition, the IC50 in assay [4], in assay [7], in [10], in assay [11], in assay [12] and in assay [13] was over 50 µM each time. Besides, the half-maximal inhibitory concentration (IC50) in assay [19] was over 50 µM. The Activity in assay [9] was determined as 2.8%.
